One data set deals with E. aerogenes (MDR). Nature of the data set: MIC assay. It is filed as cell-based. To be noted: Gram-negative. The procedure, abridged:
(§1)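 Broth microdilution: test compound dissolved in physiological saline, two-fold serially diluted across wells (50 μL broth each). 50 μL bacterial suspension added (1.0 × 10⁶ CFU/mL). Incubation 16 h at 37 °C with constant agitation. MIC read visually together with absorbance at 600 nm. Each sample run in triplicate.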

The next data set deals with S. aureus (MDR). Nature of the data set: MIC assay. It is filed as cell-based. To be noted: Gram-positive. The procedure, abridged:
as §1

The next data set concerns E. coli ATCC 25922. Nature of the data set: MIC assay. It is filed as cell-based. To be noted: E. coli ATCC 25922, Gram-negative. The procedure, abridged:
as §1

A further data set deals with A. baumannii (MDR). Nature of the data set: MIC assay. It is filed as cell-based. To be noted: Gram-negative. Put shortly:
as §1

The subject of a further data set is B. subtilis ATCC 6633. Nature of the data set: MIC assay. In kind it is cell-based. The settings on record: B. subtilis ATCC 6633, Gram-positive. Put shortly:
as §1

A further data set concerns C. freundii (MDR). Nature of the data set: MIC assay. It is filed as cell-based. To be noted: Gram-negative. Put shortly:
as §1

The conditions of data set [1]: commercially available antimicrobial peptide drug; cited from earlier work.
A further data set concerns Gram-negative bacteria. Nature of the data set: Geometric mean of MICs and selectivity index, Gram-negative bacteria. It is filed as cell-based. The settings on record: geometric mean of MICs.
In a further data set the test system is Gram-positive bacteria. Nature of the data set: Geometric mean of MICs and selectivity index, Gram-positive bacteria. It is filed as cell-based. To be noted: geometric mean of MICs.
The next data set can be described thus: Cytotoxicity assay. In kind it is cell-based, human. The procedure, abridged:
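293T human embryonic kidney cells were seeded and grown 24 h, then exposed for 24 h to a concentration series of test compound in DMEM. CCK-8 reagent was added for 2 h at 37 °C, and absorbance was read at 450 nm. Five replicates per sample.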

The subject of data set [2] is human red blood cells (hRBCs). Nature of the data set: Hemolytic assay. The settings on record: median hemolytic concentration, 5 % hRBCs, 1 h, 37 °C. It is filed as cell-based. The procedure, abridged:
(§2)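 Human erythrocytes from heparinised blood, washed three times in PBS (centrifuged 1800 rpm, 4 °C, 5 min), used as a 5 % (v/v) suspension. Peptide two-fold dilutions in PBS, final 0.78–50 μM. Incubation 1 h at 37 °C, then 3000 rpm for 5 min; supernatant hemoglobin read at A405. Controls: PBS (0 %) and 1 % Triton X-100 (100 %). Five replicates; HC₅₀ derived as median hemolytic concentration.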

A further data set concerns all bacteria tested. Nature of the data set: Geometric mean of MICs and selectivity index, all bacteria. In kind it is cell-based. To be noted: geometric mean of MICs against all bacteria. The procedure, abridged:
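Geometric mean of the broth-microdilution MICs (μM) across all bacterial strains tested. It serves as the denominator of the selectivity index, SI = HC₅₀ (μM) / GM.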

The next data set is described as follows: Plasma stability by HPLC. In kind it is in vitro ADME. The settings on record: human, human plasma 25 % (v/v). Put shortly:
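An 8 mM aqueous stock of peptide (1 mL) was added to 3 mL of 25 % (v/v) human plasma and incubated at 37 °C with agitation, sampling from 0–48 h and up to 14 days. Each sample was quenched with an equal volume of 90 % acetonitrile/10 % TFA, cooled to 4 °C and spun at 10000 rpm for 10 min. Supernatant was quantified by HPLC against standard curves (0.0625–8 mM). Triplicates.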

A short description of the next data set: Hemolytic assay. In kind it is cell-based, human. The procedure, abridged:
as §2

By MIC is commonly meant the least concentration at which growth counts as inhibited. By half-life is commonly meant the time in which the quantity being followed falls by half. Broadly, the CC50 is the concentration giving 50% cytotoxicity. A higher CC50 goes with better tolerance by the cells. For orientation: HC50 means the concentration that lyses half of the red blood cells.

A value given as a limit tells only on which side of the number the result lay.

Take “Ac-GLRKVLRKFVNKIKR-NH2 [P-α-01, Ac-GLRKVLRKFVNKIKR-NH2]”: the MIC against E. aerogenes (MDR) stood at 50 µM; against S. aureus (MDR), 25 µM; in the data set with E. coli ATCC 25922, 12.5 µM; with A. baumannii (MDR), 12.5 µM; in the data set on B. subtilis ATCC 6633, 6.25 µM; against C. freundii (MDR), 6.25 µM.

polymyxin E: the half-life in [1] is reported as 0.39 h.

As for “Ac-GLFKFLRKFFNFIKR-NH2 [P-γ, Ac-GLFKFLRKFFNFIKR-NH2]”, the minimal inhibitory concentration (MIC) against E. aerogenes (MDR) came to 50 µM; in the data set with S. aureus (MDR), 50 µM; against E. coli ATCC 25922, 12.5 µM; with A. baumannii (MDR) it was 12.5 µM; against B. subtilis ATCC 6633, 12.5 µM; against C. freundii (MDR), 50 µM.

As for “Ac-GLWKWLRKFWNKIKR-NH2 [P-β-02, Ac-GLWKWLRKFWNKIKR-NH2]”, the MIC in the data set on E. aerogenes (MDR) was found to be 25 µM; in the data set with S. aureus (MDR) it was 25 µM; in the data set on E. coli ATCC 25922, 12.5 µM; with A. baumannii (MDR) it was 12.5 µM; with B. subtilis ATCC 6633 it was 6.25 µM; against C. freundii (MDR), 12.5 µM.

As to “Ac-GLRKALRKFANKIKR-NH2 [P-α-05, Ac-GLRKALRKFANKIKR-NH2]”, the minimal inhibitory concentration (MIC) in the data set with E. aerogenes (MDR) turned out to be 50 µM; against S. aureus (MDR), 50 µM; against E. coli ATCC 25922 it was 50 µM; with A. baumannii (MDR) it was 50 µM; in the data set on B. subtilis ATCC 6633, 25 µM; against C. freundii (MDR), 50 µM.

Take “Ac-GLFKFLRKFFNKIKR-NH2 [P-β, Ac-GLFKFLRKFFNKIKR-NH2]”: the MIC came out at 12.5 µM in the data set with E. aerogenes (MDR); 6.25 µM in the data set with S. aureus (MDR); 6.25 µM in the data set on E. coli ATCC 25922; 6.25 µM in the data set on A. baumannii (MDR); 6.25 µM in the data set on B. subtilis ATCC 6633; 6.25 µM in the data set on C. freundii (MDR). Further, the GM- with Gram-negative bacteria turned out to be 7.43 µM. Also, the “GM+” value in the data set on Gram-positive bacteria amounted to 6.25 µM. Besides, the CC50 in the data set “Cytotoxicity assay” stood at 28.2 µM. Further, the HC50 in data set [2] turned out to be 136.69 µM. Besides, the GMall with all bacteria tested was 7.02 µM.

Turning to “Ac-GLRKMLRKFMNKIKR-NH2 [P-α-06, Ac-GLRKMLRKFMNKIKR-NH2]”, the MIC against E. aerogenes (MDR) came out at 25 µM; in the data set on S. aureus (MDR) it was 12.5 µM; against E. coli ATCC 25922 it was 12.5 µM; against A. baumannii (MDR) it was 12.5 µM; in the data set with B. subtilis ATCC 6633, 6.25 µM; in the data set with C. freundii (MDR), 6.25 µM.

For “Ac-GLRKFLRKFFNKIKR-NH2 [P-α, Ac-GLRKFLRKFFNKIKR-NH2]”, the MIC turned out to be 12.5 µM with E. aerogenes (MDR); 6.25 µM in the data set on S. aureus (MDR); 6.25 µM with E. coli ATCC 25922; 6.25 µM in the data set with A. baumannii (MDR); 6.25 µM against B. subtilis ATCC 6633; 6.25 µM in the data set on C. freundii (MDR). This substance had a GM- in the data set with Gram-negative bacteria of 14.87 µM. For the same substance, the “GM+” value in the data set with Gram-positive bacteria is 6.25 µM. Further, the half-life at 2 mM in “Plasma stability by HPLC” is 15.3 h. This substance also came in with a hemolysis at 50 µM in “Hemolytic assay” of 1.5%. In the data set on all bacteria tested, this substance displayed a GMall of 7.02 µM.

For the substance “Ac-GLRKILRKFINKIKR-NH2 [P-α-03, Ac-GLRKILRKFINKIKR-NH2]”, the minimum inhibitory concentration (MIC) against E. aerogenes (MDR) was determined as 12.5 µM; in the data set on S. aureus (MDR), 6.25 µM; with E. coli ATCC 25922 it was 3.125 µM; against A. baumannii (MDR) it was 6.25 µM; in the data set on B. subtilis ATCC 6633, 3.125 µM; against C. freundii (MDR) it was 6.25 µM.

In the case of Polymyxin B [reference compound], the minimum inhibitory concentration (MIC) against S. aureus (MDR) stood at 25 µM; with E. coli ATCC 25922 it was 0.78 µM; in the data set on A. baumannii (MDR), 0.78 µM; against B. subtilis ATCC 6633, 1.56 µM.

As to “Ac-GLRKLLRKFLNKIKR-NH2 [P-α-04, Ac-GLRKLLRKFLNKIKR-NH2]”, the MIC with E. aerogenes (MDR) came to 6.25 µM; against S. aureus (MDR), 3.125 µM; in the data set with E. coli ATCC 25922 it was 3.125 µM; with A. baumannii (MDR), 6.25 µM; with B. subtilis ATCC 6633, 3.125 µM; in the data set on C. freundii (MDR), 3.125 µM. Besides, the GM- with Gram-negative bacteria came out at 4.42 µM. Also, the “GM+” value in the data set on Gram-positive bacteria came to 3.13 µM. In “Plasma stability by HPLC”, this substance gave a half-life at 2 mM of 17.4 h. In addition, in the data set “Cytotoxicity assay”, half-maximal cytotoxicity (CC50) was put at 193 µM. Besides, the 50% haemolytic concentration (HC50) in data set [2] was >1000 µM. In the data set on all bacteria tested, this substance had a GMall of 3.94 µM.
